One assay relates to CCRF-CEM. Description: Inhibitory concentration required to inhibit human T-lymphocyte (CEM) cell line by 50%. The assay is classed as functional, cell-based.
The test system of a further assay is HeLa. Put plainly: Inhibitory concentration required to inhibit cervical carcinoma (HeLa) cells by 50%. The format is functional, cell-based. As to conditions: Homo sapiens. In a few lines: (§1)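 Monolayer cells in D-MEM or RPMI 1640 with 10% FBS, 37 °C, 5% CO2, seeded at 3 × 10⁴/mL. MTT read-out at 570 nm as % growth. IC50 by manual graphical fitting; mean ± SD, four parallel samples, three experiments.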

Assay [1] can be described thus: Inhibitory concentration required to inhibit pancreatic carcinoma (MiaPaCa2) cells by 50%. The format is functional, Homo sapiens. The method, boiled down: as §1
For another assay, the system named is FM3A. Put plainly: Inhibitory concentration required to inhibit mammary carcinoma (FM3A) cell line by 50%. The format is functional, cell-based. As to conditions: Mus musculus.
A further assay has as its system MOLT-4. Put plainly: Inhibitory concentration required to inhibit human T-lymphocyte (Molt4/C8) cell line by 50%. The format is functional, cell-based.
Another assay has as its system HEp-2. Put plainly: Inhibitory concentration required to inhibit laryngeal carcinoma (Hep2) cells by 50%. The assay is classed as functional, cell-based. As to conditions: Homo sapiens. In a few lines: as §1
For another assay, the system named is SW-620. Description: Inhibitory concentration required to inhibit human colon carcinoma (SW620) cells by 50%. The format is functional, cell-based. In a few lines: (§2)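 Cells grown as monolayers in D-MEM or RPMI 1640 with 10% FBS at 37 °C, 5% CO2, plated at 5 × 10⁴/mL. Viable cells by MTT absorbance at 570 nm. IC50 from manual graphical fit; mean ± SD of four parallel samples in three experiments.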

A further assay concerns HT-29. Put plainly: Inhibitory concentration required to inhibit human colon carcinoma (HT-29) cells by 50%. The assay is classed as functional, cell-based. In a few lines:
as §1

The subject of another assay is WI-38. Description: Inhibitory concentration required to inhibit diploid fibroblasts (WI38) by 50%. The assay is classed as functional, cell-based. As to conditions: Homo sapiens. In a few lines:
as §2

For a further assay, the system named is L1210. Description: Inhibitory concentration required to inhibit murine leukemia (L1210) cell line by 50%. The assay is classed as functional, cell-based. As to conditions: Mus musculus.
A further assay relates to HBL. Put plainly: Inhibitory concentration required to inhibit melanoma (HBL) cells by 50%. As to conditions: Homo sapiens. The format is functional, cell-based. In a few lines: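 Monolayer culture in D-MEM or RPMI 1640 plus 10% FBS, 37 °C, 5% CO2. MTT assay at 570 nm, expressed as % growth. IC50 graphically fitted by hand; four parallel samples, three experiments.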

In a further assay the test system is FM3A (Mus musculus). Description: Inhibitory concentration required to inhibit mammary carcinoma (FM3A) cell line by 50%.

Structures are written as SMILES. A value given as a limit tells only on which side of the number the result lay.

Usually IC50 stands for the point on the concentration scale where inhibition reaches its midpoint. Lower therefore signals greater potency in that assay. `CC(=O)OC(C)Cn1cnc2c(Cl)nc(I)nc21` (stereo not given): the IC50 in the assay with CCRF-CEM came out at 15.9 µM; with HeLa it was 5.13 µM; in assay [1], 14.5 µM; in the assay on FM3A it was 47 µM; in the assay with MOLT-4, 12.3 µM; with HEp-2, 6.31 µM. In addition, the IC50 in the assay with SW-620 is 3.55 µM; in the assay on HT-29 it was 6.42 µM; in the assay on WI-38 it was 14.1 µM; in the assay on L1210, 13 µM; with HBL it was 5.25 µM.
`CC(O)Cn1cnc2c(Cl)nc(I)nc21` (stereo not given): the IC50 in the assay on CCRF-CEM is more than 500 µM; in the assay on HeLa, more than 500 µM; in assay [1], more than 500 µM; in the assay with FM3A, 479 µM; with MOLT-4 it was more than 500 µM; in the assay on HEp-2 it was more than 500 µM. In addition, the IC50 with SW-620, in the assay on HT-29, in the assay with WI-38, in the assay with L1210 and in the assay with HBL was more than 500 µM each time.
`OCCOCn1cnc2c(S)nc(F)nc21`: the IC50 in the assay with CCRF-CEM is 117 µM; with HeLa, more than 500 µM; in [1] it was more than 500 µM; with FM3A it was 155 µM; in the assay with MOLT-4, 164 µM; with HEp-2 it was more than 500 µM. Also, the IC50 with SW-620 is more than 500 µM; in the assay with HT-29 it was more than 500 µM; in the assay on WI-38, more than 500 µM; with L1210 it was 170 µM; in the assay on HBL, more than 500 µM.
In the case of `CC(=O)OC(C)Cn1cnc2c(S)nc(F)nc21` (stereo not given), the IC50 with CCRF-CEM is more than 500 µM; in the assay on HeLa, more than 500 µM; in assay [1], more than 500 µM; with FM3A it was 368 µM; in the assay on MOLT-4, more than 500 µM; with HEp-2 it was 200 µM. Also, the IC50 in the assay with SW-620 is more than 500 µM; with HT-29, more than 500 µM; in the assay with WI-38, more than 500 µM; with L1210 it was 226 µM; in the assay with HBL, more than 500 µM.
On to `CC(=O)OC(C)Cn1cnc2c(N)nc(I)nc21` (stereo not given), for which the IC50 in the assay with CCRF-CEM is 381 µM; in the assay with HeLa it was more than 500 µM; in assay [1], more than 500 µM; in the assay on FM3A it was 462 µM; with MOLT-4, 436 µM; in the assay on HEp-2, more than 500 µM. Moreover, the IC50 is more than 500 µM in the assay on SW-620; more than 500 µM with HT-29; more than 500 µM in the assay on WI-38; 421 µM in the assay with L1210; more than 500 µM with HBL.
Take `CC(O)Cn1cnc2c(N)nc(I)nc21` (stereo not given): the IC50 in the assay on CCRF-CEM is 465 µM; in the assay with HeLa, more than 500 µM; in assay [1], more than 500 µM; with FM3A, 452 µM; with MOLT-4, more than 500 µM; in the assay with HEp-2 it was more than 500 µM. Further, the half-inhibitory concentration (IC50) in the assay on SW-620 is more than 500 µM; in the assay with HT-29, more than 500 µM; with WI-38 it was more than 500 µM; with L1210, 490 µM; with HBL, more than 500 µM.
Regarding `Nc1nc(I)nc2c1ncn2COCCO`, the IC50 (with CCRF-CEM; in the assay with HeLa; in assay [1]; with FM3A; in the assay on MOLT-4; in the assay on HEp-2) was more than 500 µM each time. Besides, the IC50 in the assay with SW-620, in the assay with HT-29, with WI-38, with L1210 and in the assay on HBL was more than 500 µM each time.
As to `CC(=O)OC(C)Cn1cnc2c(Cl)nc(N)nc21` (stereo not given), the IC50 (with CCRF-CEM; in the assay on HeLa; in assay [1]; with FM3A; with MOLT-4; in the assay on HEp-2) was more than 500 µM each time. The IC50 in the assay on SW-620, in the assay with HT-29, with WI-38, with L1210 and with HBL was more than 500 µM in each case.
For `CC(=O)OC(C)Cn1cnc2c(S)nc(N)nc21` (stereo not given), the IC50 amounted to 381 µM with CCRF-CEM; 89 µM in the assay with HeLa; 25 µM in assay [1]; 366 µM in the assay on FM3A; 370 µM in the assay on MOLT-4; 10 µM in the assay with HEp-2. The IC50 in the assay with SW-620 was 0.16 µM; in the assay on HT-29 it was more than 500 µM; in the assay on WI-38, 0.4 µM; in the assay on L1210 it was 128 µM; with HBL, 630 µM.
As for `CC(=O)OCCOCn1cnc2c(S)nc(N)nc21`, the IC50 was 7.5 µM with CCRF-CEM; 5 µM in the assay on HeLa; more than 500 µM in assay [1]; 2 µM in the assay with FM3A; 8.9 µM in the assay with MOLT-4; 4.9 µM in the assay on HEp-2. Moreover, the IC50 in the assay on SW-620 was 4.2 µM; in the assay with HT-29 it was more than 500 µM; in the assay on WI-38, more than 500 µM; in the assay with L1210, 3.2 µM; in the assay with HBL, 15.8 µM.
Turning to `COc1nc(I)nc2c1ncn2COCCO`, the IC50 (in the assay on CCRF-CEM; with HeLa; in assay [1]; in the assay with FM3A; in the assay with MOLT-4; in the assay on HEp-2) was more than 500 µM in each case. The IC50 in the assay with SW-620, in the assay with HT-29, with WI-38, in the assay on L1210 and in the assay with HBL was more than 500 µM in each case.
As for `CC(O)Cn1cnc2c(F)nc(N)nc21` (stereo not given), the IC50 in the assay with CCRF-CEM is more than 500 µM; with HeLa, 63 µM; in [1] it was more than 500 µM; in the assay with MOLT-4 it was more than 500 µM; in the assay on SW-620, more than 500 µM; in the assay on HT-29, more than 500 µM. The IC50 with WI-38 is more than 500 µM; in the assay with L1210 it was more than 500 µM; in the assay on HBL, 25 µM; in the assay with FM3A (Mus musculus), more than 500 µM.
`CC(=O)OCCOCn1cnc2c(S)nc(F)nc21`: the IC50 in the assay on CCRF-CEM is 37 µM; in the assay with HeLa it was more than 500 µM; in assay [1] it was more than 500 µM; with FM3A it was 136 µM; in the assay on MOLT-4 it was 35 µM; in the assay with HEp-2 it was more than 500 µM. Moreover, the IC50 in the assay with SW-620 was more than 500 µM; with HT-29, more than 500 µM; in the assay with WI-38, more than 500 µM; in the assay with L1210 it was 40 µM; in the assay on HBL, more than 500 µM.
Regarding `CC(=O)OC(C)Cn1cnc2c(Cl)nc(F)nc21` (stereo not given), the IC50 turned out to be 44 µM with CCRF-CEM; 50 µM in the assay with HeLa; 93.3 µM in assay [1]; 93 µM in the assay on FM3A; 41 µM with MOLT-4; 10 µM in the assay on HEp-2. In addition, the 50% inhibitory concentration (IC50) was 8.9 µM in the assay on SW-620; 75.9 µM in the assay on HT-29; 100 µM with WI-38; 37 µM with L1210; 44.7 µM in the assay with HBL.
With `CC(O)Cn1cnc2c(S)nc(F)nc21` (stereo not given), the IC50 (in the assay with CCRF-CEM; with HeLa; in assay [1]; with FM3A; with MOLT-4; in the assay on HEp-2) was more than 500 µM each time. Further, the IC50 in the assay with SW-620, in the assay on HT-29, in the assay on WI-38, with L1210 and in the assay on HBL was more than 500 µM each time.
`CC(=O)OCCOCn1cnc2c(Cl)nc(I)nc21`: the IC50 was 11 µM in the assay with CCRF-CEM; 398 µM in the assay with HeLa; more than 500 µM in [1]; 34 µM with FM3A; 9.4 µM in the assay on MOLT-4; 56.2 µM in the assay with HEp-2. For the same compound, the IC50 with SW-620 was 15.8 µM; in the assay on HT-29 it was more than 500 µM; in the assay on WI-38, 63.1 µM; in the assay on L1210, 8.6 µM; in the assay with HBL it was 19.9 µM.

These data come from ChEMBL document CHEMBL1145945, “Synthesis and biological evaluation of iodinated and fluorinated 9-(2-hydroxypropyl) and 9-(2-hydroxyethoxy)methyl purine nucleoside analogues” (J Med Chem, 2003).
